From PMC11740949 (Bioconjugate Chemistry, 2024) come the findings set out here.

For the experiment, the target named is T1, recombinant murine FAP (Mus musculus, UniProt P97321).
T1 sequence (P97321 1-761): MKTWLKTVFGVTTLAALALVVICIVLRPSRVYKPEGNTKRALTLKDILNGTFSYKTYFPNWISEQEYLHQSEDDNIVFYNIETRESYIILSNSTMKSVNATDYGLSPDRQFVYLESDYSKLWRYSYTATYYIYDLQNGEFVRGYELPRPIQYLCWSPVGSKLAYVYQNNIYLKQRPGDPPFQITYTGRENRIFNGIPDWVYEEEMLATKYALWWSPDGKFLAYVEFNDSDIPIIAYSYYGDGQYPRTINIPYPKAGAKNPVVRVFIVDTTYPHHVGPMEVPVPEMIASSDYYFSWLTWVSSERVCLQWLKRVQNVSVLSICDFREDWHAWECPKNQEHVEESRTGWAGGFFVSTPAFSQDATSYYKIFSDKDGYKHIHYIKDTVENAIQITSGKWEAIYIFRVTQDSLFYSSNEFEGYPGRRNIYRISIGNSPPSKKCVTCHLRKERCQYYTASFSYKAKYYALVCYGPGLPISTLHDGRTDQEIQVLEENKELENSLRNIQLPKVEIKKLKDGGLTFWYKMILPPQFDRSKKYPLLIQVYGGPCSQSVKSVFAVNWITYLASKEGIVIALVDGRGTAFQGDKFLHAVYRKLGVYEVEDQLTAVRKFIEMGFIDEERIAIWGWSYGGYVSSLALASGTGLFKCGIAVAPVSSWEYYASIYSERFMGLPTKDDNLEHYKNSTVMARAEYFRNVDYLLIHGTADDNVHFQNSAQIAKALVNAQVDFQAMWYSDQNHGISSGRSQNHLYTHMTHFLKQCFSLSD
Nature of the experiment: FAP inhibition assay with fluorogenic substrate Z-Gly-Pro-AMC. The following applies: three-parameter fit. The format is biochemical. In a few lines:
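Recombinant mouse FAP at 0.01 μg/100 μL in 50 mM Tris, 1.0 M NaCl, 0.1% BSA (w/v), pH 7.5. Test compound was serially diluted 1:5 (10 pM–10 μM) and preincubated with the enzyme for 30 min at 37 °C. Z-Gly-Pro-AMC was then added (10 μL of a 100 μM solution) for 60 min at 37 °C, and fluorescence was read at Ex 380/Em 460. Activity was scaled to no-inhibitor and no-enzyme wells, and IC50 came from a three-parameter inhibitor-vs-response fit.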

Take `N#C[C@@H]1CC(F)(F)CN1C(=O)CNC(=O)c1ccnc2ccc(OCCCN3CCN(C(=O)CN4CCN(CC(=O)O)CCN(CC(=O)O)CCN(CC(=O)O)CC4)CC3)cc12` [FAPi-4]: the concentration for half-maximal inhibition (IC50) is 590 pM.
